The values below come from ChEMBL document CHEMBL1126023, “Synthesis, antinociceptive activity, and opioid receptor profiles of substituted trans-3-(decahydro- and octahydro-4a-isoquinolinyl)phenols” (J Med Chem, 1992).

Where only a bound is given, the exact number is not on record here.

The ED50 is the dose at which the effect has come halfway, by size or by number of responders. A high value points to weaker potency. For orientation: pKB means the negative decadic logarithm of the KB, by convention in mol/L. Higher therefore signals a small KB. A word on the IC50: it is the concentration at which inhibition is half-maximal. Higher therefore signals lower potency. Broadly, the inhibition is the change of the read-out against control, counted positive when it falls. Low readings indicate a weak effect, high ones a strong effect.

In one experiment the test system is Mus musculus. Nature of the experiment: Effective dose for the inhibition of acetylcholine induced mouse abdominal contriction was determined in vivo. Format: functional. Conditions: Abdomen. The method in brief: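 Mouse abdominal constriction induced by acetylcholine. Compounds given sc in saline vehicle. ED50 reported in mg/kg sc, with 95% confidence limits, or both values where only two determinations were made.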

Experiment [1] is filed under the species Oryctolagus cuniculus. The experiment can be described thus: In vitro antagonist affinity constant was measured on rabbit vas deferens. Format: functional.
Experiment [2] addresses Opioid receptors; mu/kappa/delta. Nature of the experiment: (§1) In vitro inhibitory activity against opioid receptor in Guinea pig ileum. Format: tissue-based, Cavia porcellus.
Experiment [3] deals with Mu-type opioid receptor (Cavia porcellus) (UniProt P97266). Nature of the experiment: Dose ratio IC50 after beta-FNA (10e-6 M) 30 min pretreatment on guinea pig ileum and IC50 before beta-FNA treatment against opioid receptor mu in guinea pig ileum. Format: tissue-based.
Mu-type opioid receptor (Cavia porcellus), sequence (P97266 whole entry): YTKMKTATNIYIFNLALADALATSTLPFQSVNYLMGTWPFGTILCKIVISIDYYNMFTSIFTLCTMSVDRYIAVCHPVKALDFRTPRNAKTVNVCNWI
The nature of experiment [4]: as §1. Format: functional, tissue-based.
The species entered for experiment [5] is Oryctolagus cuniculus. Nature of the experiment: In vitro antagonist affinity constant was measured on rabbit vas deferens AT 10e-6 M concentration. Format: functional.

Compound `C=C1CCC2(c3cccc(O)c3)CCN(CC3CC3)C[C@@H]2C1` (some centres not stated) displayed an ED50 in the experiment on Mus musculus of 1.3 mg/kg. Also, the negative logarithm of the KB (pKB) in the experiment listed under Oryctolagus cuniculus [1] came to 5.8.

Compound `Oc1cccc(C23CC=CC[C@H]2CN(CC2CCC2)CC3)c1` (some centres not stated) displayed an ED50 in the experiment with Mus musculus of 0.39 mg/kg. The compound also gave an IC50 in experiment [2] of 0.06 µM. Moreover, in experiment [3], the Dose ratio is 14.7. In addition, the pKB in the experiment listed under Oryctolagus cuniculus [1] is listed as 5.7.

As for `C=C1C[C@@H](C)[C@H]2CN(CC3CC3)CCC2(c2cccc(O)c2)C1` (some centres not stated), the ED50 with Mus musculus was found to be 0.05 mg/kg. The IC50 in the experiment filed under Oryctolagus cuniculus [1] stood at 28 µM.

For `C=C1CC[C@H]2CN(C)CCC2(c2cccc(O)c2)C1` (some centres not stated), it took a dose of 0.18 mg/kg to reach the 50% effect level in the experiment with Mus musculus (ED50). Also, the IC50 in experiment [2] worked out at 0.06 µM. For the same compound, in experiment [3], the Dose ratio stood at 22. For the same compound, the pKB in the experiment listed under Oryctolagus cuniculus [1] came out at 5.9.

Turning to `C=C1CCC2(c3cccc(O)c3)CCN(CC3CCC3)C[C@@H]2C1` (some centres not stated), the median effective dose (ED50) with Mus musculus was 1.06 mg/kg. The same compound came in with a pKB in the experiment filed under Oryctolagus cuniculus [1] of 5.3.

On to `C=CCN1CCC2(c3cccc(O)c3)CC(=C)CC[C@H]2C1` (some centres not stated), for which, in the experiment on Mus musculus, the 50% effect level (ED50) was put at a dose of 0.55 mg/kg. For the same compound, the IC50 in experiment [2] is 0.14 µM. Also, in experiment [3], the Dose ratio stood at 3.3. For the same compound, the pKB in the experiment listed under Oryctolagus cuniculus [1] was 5.5.

In the experiment with Mus musculus, `C=C1C[C@H](C)[C@H]2CN(CC3CC3)CCC2(c2cccc(O)c2)C1` (some centres not stated) gave an ED50 of 3.3 mg/kg. In the experiment listed under Oryctolagus cuniculus [1], the negative logarithm of the KB (pKB) stood at 4.8.

As for `CC[C@@]12CCN(CC3CC3)C(C(=O)c3ccc(O)cc31)[C@@H]2C` [ETHYLKETOCYCLAZOCINE], the midpoint of inhibition in experiment [4], the IC50, lay at 0.0005 µM. In the experiment with Mus musculus, this compound displayed an ED50 of 0.08 mg/kg.

For `Oc1cccc(C23CCCC[C@H]2CN(CC2CC2)CC3)c1` (some centres not stated), in the experiment with Mus musculus, the ED50 came to 1.09 mg/kg. Besides, the IC50 in experiment [2] came to 0.15 µM. The Dose ratio in experiment [3] stood at 2.8. Moreover, in the experiment listed under Oryctolagus cuniculus [5], 1 µM produced 24% inhibition.

In turn, `CN1CC[C@]23c4c5ccc(O)c4O[C@H]2[C@@H](O)C=C[C@H]3[C@H]1C5` [MORPHINE] yielded an ED50 in the experiment on Mus musculus of 0.47 mg/kg.

Consider `O=C1CC[C@H]2CN(CC3CC3)CCC2(c2cccc(O)c2)C1` (some centres not stated), for which the 50% effect level in the experiment on Mus musculus (ED50) was put at a dose of 1.6 mg/kg. The half-maximal inhibitory concentration (IC50) in experiment [2] was 0.12 µM. Besides, in experiment [3], the Dose ratio is 1.4. Moreover, the pKB in the experiment filed under Oryctolagus cuniculus [1] is on record as 6.1.

`Oc1cccc(C23CC=CC[C@H]2CN(CC2CC2)CC3)c1` (some centres not stated) returned a 50% effective dose (ED50) with Mus musculus of 0.53 mg/kg. In experiment [2], this compound yielded an IC50 of 0.09 µM. Moreover, in experiment [3], the Dose ratio worked out at 2.3.

As to `C=CCN1CCC2(c3cccc(O)c3)CC=CC[C@H]2C1` (some centres not stated), the ED50 in the experiment on Mus musculus turned out to be 1.91 mg/kg. In the experiment filed under Oryctolagus cuniculus [1], this compound displayed a pKB of 5.6.

As to `C=C1CC[C@H]2CN(CC3CCC3)CCC2(c2cccc(O)c2)C1` (some centres not stated), the 50% effect level with Mus musculus (ED50) was put at a dose of 0.23 mg/kg. This compound displayed a pKB in the experiment filed under Oryctolagus cuniculus [1] of 5.3.

As for `Oc1cccc(C23C=C[C@H](O)C[C@H]2CN(CC2CC2)CC3)c1` (some centres not stated), the ED50 in the experiment with Mus musculus was greater than 10 mg/kg. The compound also showed a pKB in the experiment filed under Oryctolagus cuniculus [1] of 5.6.

`O=C1CCC2(c3cccc(O)c3)CCN(CC3CCC3)C[C@@H]2C1` (some centres not stated) returned an ED50 in the experiment on Mus musculus greater than 10 mg/kg.

`Oc1cccc(C23CC[C@H](O)C[C@H]2CN(CC2CC2)CC3)c1` (some centres not stated) returned an ED50 in the experiment with Mus musculus greater than 10 mg/kg.

The compound `O=C1CCC2(c3cccc(O)c3)CCN(CC3CC3)C[C@@H]2C1` (some centres not stated) yielded an ED50 in the experiment on Mus musculus greater than 10 mg/kg.

As to `C=C1CC[C@H]2CN(CC3CC3)CCC2(c2cccc(O)c2)C1` (some centres not stated), the ED50 in the experiment with Mus musculus worked out at 0.17 mg/kg. In experiment [2], this compound registered an IC50 of 0.015 µM. For the same compound, in experiment [3], the Dose ratio turned out to be 1.7. Besides, the pKB in the experiment filed under Oryctolagus cuniculus [1] is listed as 6.3.

In the experiment with Mus musculus, `Oc1cccc(C23CC[C@H](O)C[C@H]2CN(CC2CCC2)CC3)c1` (some centres not stated) registered an ED50 greater than 10 mg/kg.

In the experiment with Mus musculus, `CN1CCC2(c3cccc(O)c3)CC=CC[C@H]2C1` (some centres not stated) had an ED50 of 0.5 mg/kg. The IC50 in experiment [2] came out at 0.13 µM. In addition, the Dose ratio in experiment [3] was greater than 30. In addition, the pKB in the experiment listed under Oryctolagus cuniculus [1] came out at 5.4.
